pEC50, pKi: −log10 of the molar value. The source made the active and inactive calls. The rule behind the calls is not given here.
Key:
[1] = target: Serine/threonine-protein kinase DCLK2 (Homo sapiens, UniProt Q8N568); test: Inhibition of DCAMKL2
[2] = Inhibition of JNK1a1; design: species or system Homo sapiens
[3] = Inhibition of JNK2a2; design: species or system Homo sapiens
[4] = target: Mitogen-activated protein kinase kinase kinase 9 (Homo sapiens, UniProt P80192); test: Inhibition of MLK1
SRSF protein kinase 3 = SRSF protein kinase 3 (Homo sapiens, UniProt Q9UPE1); test: Inhibition of MSSK1
[5] = target: Muscle, skeletal receptor tyrosine-protein kinase (Homo sapiens, UniProt O15146); test: Inhibition of MUSK
[6] = target: Serine/threonine-protein kinase Nek11 (Homo sapiens, UniProt Q8NG66); test: Inhibition of NEK11
[7] = target: Serine/threonine-protein kinase Nek3 (Homo sapiens, UniProt P51956); test: Inhibition of NEK3
[8] = Inhibition of PHK lambda 2; design: species or system Homo sapiens
[9] = Inhibition of PKA; design: species or system Homo sapiens
[10] = Inhibition of PKG1A; design: species or system Homo sapiens
[11] = Inhibition of PKG1B; design: species or system Homo sapiens
[12] = target: Serine/threonine-protein kinase 31 (Homo sapiens, UniProt Q9BXU1); test: Inhibition of STK31
[13] = target: Serine/threonine-protein kinase 33 (Homo sapiens, UniProt Q9BYT3); test: Inhibition of STK33
TAK1/TAB1 = TAK1/TAB1 (Homo sapiens, UniProt O43318); test: Inhibition of TAK1-TAB1
[14] = target: Serine/threonine-protein kinase TBK1 (Homo sapiens, UniProt Q9UHD2); test: Inhibition of TBK1
[15] = target: Serine/threonine-protein kinase WNK2 (Homo sapiens, UniProt Q9Y3S1); test: Inhibition of WNK2
[16] = Inhibition of CMET; design: species or system Homo sapiens
HeLa = test: Cytotoxicity against HeLa cells by MTS assay; type: functional, cell-based; settings: Homo sapiens
NCI-H1299 = test: Inhibition of doxorubicin-induced cell cycle arrest in H1299 cells at G2/M phase by FACS assay; type: functional, cell-based; settings: Homo sapiens
Summary of the method: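 H1299 cells treated with 500 nM doxorubicin to induce G2/M arrest, with or without inhibitor at various concentrations, up to 10 μM. Cells stained with propidium iodide and DNA content analysed by FACS. EC50 for abrogation of the Dox-induced G2/M checkpoint.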

[17] = Cell cycle arrest in H1299 cells by accumulation at G2/M phase by FACS assay; type: functional, cell-based; settings: Homo sapiens; NCI-H1299
[18] = Inhibition of AUR1; design: species or system Homo sapiens
[19] = target: Ribosomal protein S6 kinase alpha-4 (Homo sapiens, UniProt O75676); test: Inhibition of MSK2
[20] = target: 5'-AMP-activated protein kinase subunit beta-1 (Homo sapiens, UniProt Q9Y478); test: Inhibition of AMPK
[21] = Inhibition of AUR2; design: species or system Homo sapiens
[22] = target: Serine/threonine-protein kinase Sgk1 (Homo sapiens, UniProt O00141); test: Inhibition of SGK
[23] = target: NUAK family SNF1-like kinase 1 (Homo sapiens, UniProt O60285); test: Inhibition of ARK5
[24] = target: Cyclin-dependent kinase 6 (Homo sapiens, UniProt Q00534); test: Inhibition of CDK6
[25] = target: Cyclin-dependent kinase 7 (Homo sapiens, UniProt P50613); test: Inhibition of CDK7
[26] = target: Cyclin-dependent kinase 9 (Homo sapiens, UniProt P50750); test: Inhibition of CDK9
[27] = target: Calcium/calmodulin-dependent protein kinase type IV (Homo sapiens, UniProt Q16566); test: Inhibition of CAMK4

Chain of TAK1/TAB1 (Q15750 whole entry): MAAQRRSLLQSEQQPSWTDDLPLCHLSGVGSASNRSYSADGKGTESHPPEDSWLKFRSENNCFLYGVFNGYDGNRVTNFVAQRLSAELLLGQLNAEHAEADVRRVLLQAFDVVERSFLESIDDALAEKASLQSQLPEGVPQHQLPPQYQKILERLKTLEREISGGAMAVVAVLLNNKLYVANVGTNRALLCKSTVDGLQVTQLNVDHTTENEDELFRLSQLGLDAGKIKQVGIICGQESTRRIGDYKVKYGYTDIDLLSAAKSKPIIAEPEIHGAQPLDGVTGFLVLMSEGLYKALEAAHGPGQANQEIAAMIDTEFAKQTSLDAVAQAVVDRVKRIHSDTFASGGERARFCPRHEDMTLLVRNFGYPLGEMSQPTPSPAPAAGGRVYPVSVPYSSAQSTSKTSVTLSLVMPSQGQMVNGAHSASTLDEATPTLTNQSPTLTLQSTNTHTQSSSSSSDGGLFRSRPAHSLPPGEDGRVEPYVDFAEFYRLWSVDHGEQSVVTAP
Chain of TAK1/TAB1 (O43318 whole entry): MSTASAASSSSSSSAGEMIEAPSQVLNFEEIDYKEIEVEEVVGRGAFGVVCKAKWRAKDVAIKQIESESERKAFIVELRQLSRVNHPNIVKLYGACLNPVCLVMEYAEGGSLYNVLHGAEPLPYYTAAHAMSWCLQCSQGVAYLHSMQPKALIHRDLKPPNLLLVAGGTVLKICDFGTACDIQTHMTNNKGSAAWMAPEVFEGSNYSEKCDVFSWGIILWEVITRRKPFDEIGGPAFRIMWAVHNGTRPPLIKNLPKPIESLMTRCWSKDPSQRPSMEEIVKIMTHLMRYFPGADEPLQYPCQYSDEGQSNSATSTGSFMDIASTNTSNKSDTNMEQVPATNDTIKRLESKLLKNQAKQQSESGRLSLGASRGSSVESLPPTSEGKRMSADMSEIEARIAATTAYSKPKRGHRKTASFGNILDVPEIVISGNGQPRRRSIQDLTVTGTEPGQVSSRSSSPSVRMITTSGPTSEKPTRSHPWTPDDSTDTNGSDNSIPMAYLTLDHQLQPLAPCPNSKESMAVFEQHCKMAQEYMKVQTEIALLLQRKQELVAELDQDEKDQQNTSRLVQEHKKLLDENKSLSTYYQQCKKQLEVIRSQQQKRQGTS
Chain of Serine/threonine-protein kinase DCLK2 (Q8N568 whole entry): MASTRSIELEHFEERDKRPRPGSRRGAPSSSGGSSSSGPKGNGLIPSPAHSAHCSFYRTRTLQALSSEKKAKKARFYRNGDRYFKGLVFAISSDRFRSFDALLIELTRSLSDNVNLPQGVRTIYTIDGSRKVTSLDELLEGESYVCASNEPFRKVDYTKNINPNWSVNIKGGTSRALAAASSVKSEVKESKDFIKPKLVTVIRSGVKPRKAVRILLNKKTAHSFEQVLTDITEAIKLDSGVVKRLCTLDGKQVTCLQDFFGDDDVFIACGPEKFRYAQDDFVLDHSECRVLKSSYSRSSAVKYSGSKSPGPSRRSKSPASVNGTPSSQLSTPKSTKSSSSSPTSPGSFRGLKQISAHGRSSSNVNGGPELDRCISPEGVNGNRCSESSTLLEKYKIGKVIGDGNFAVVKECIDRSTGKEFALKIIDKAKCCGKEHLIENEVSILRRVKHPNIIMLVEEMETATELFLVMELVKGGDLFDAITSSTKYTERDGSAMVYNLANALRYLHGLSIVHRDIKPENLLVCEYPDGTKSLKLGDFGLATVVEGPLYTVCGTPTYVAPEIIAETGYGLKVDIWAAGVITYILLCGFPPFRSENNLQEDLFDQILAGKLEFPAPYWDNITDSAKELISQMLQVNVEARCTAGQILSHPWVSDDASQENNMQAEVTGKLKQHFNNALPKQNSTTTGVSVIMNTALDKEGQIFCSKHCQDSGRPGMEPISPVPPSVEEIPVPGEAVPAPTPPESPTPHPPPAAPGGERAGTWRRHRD
Chain of Ribosomal protein S6 kinase alpha-4 (O75676 whole entry): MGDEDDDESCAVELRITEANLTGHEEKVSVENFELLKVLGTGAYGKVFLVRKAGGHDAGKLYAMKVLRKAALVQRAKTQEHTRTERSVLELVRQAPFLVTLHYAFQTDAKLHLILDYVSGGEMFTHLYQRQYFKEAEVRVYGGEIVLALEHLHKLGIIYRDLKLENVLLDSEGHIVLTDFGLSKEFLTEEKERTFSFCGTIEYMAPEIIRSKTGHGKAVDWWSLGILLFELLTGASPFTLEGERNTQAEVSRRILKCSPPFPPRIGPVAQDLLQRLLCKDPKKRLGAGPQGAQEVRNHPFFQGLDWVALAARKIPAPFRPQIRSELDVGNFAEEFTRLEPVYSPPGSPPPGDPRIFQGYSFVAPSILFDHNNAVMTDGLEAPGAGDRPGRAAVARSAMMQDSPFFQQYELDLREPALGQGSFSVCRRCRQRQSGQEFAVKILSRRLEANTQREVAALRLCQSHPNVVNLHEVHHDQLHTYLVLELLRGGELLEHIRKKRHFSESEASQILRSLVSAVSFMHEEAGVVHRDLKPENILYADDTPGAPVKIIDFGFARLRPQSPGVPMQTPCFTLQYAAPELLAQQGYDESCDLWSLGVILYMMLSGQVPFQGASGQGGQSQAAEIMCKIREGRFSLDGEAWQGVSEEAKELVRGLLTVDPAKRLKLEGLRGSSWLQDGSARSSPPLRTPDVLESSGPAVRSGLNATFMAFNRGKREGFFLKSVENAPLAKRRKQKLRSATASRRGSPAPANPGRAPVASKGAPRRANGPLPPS
Chain of Serine/threonine-protein kinase Nek11 (Q8NG66 whole entry): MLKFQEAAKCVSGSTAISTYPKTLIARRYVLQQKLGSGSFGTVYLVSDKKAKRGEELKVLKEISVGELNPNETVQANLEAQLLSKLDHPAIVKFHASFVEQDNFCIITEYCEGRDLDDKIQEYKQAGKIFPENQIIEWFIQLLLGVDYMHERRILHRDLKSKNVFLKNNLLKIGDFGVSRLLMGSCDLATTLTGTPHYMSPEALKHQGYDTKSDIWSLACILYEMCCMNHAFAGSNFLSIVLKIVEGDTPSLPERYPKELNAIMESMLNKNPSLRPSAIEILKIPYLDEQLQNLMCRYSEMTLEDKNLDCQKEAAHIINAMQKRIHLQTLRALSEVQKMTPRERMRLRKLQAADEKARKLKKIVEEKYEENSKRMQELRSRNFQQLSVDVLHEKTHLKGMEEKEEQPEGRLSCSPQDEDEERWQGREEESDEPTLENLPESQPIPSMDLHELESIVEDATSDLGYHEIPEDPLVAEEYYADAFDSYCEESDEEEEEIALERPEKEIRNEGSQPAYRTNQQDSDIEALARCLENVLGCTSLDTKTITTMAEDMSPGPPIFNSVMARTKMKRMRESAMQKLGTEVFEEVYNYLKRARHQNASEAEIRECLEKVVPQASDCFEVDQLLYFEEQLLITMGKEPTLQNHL
Chain of NUAK family SNF1-like kinase 1 (O60285 whole entry): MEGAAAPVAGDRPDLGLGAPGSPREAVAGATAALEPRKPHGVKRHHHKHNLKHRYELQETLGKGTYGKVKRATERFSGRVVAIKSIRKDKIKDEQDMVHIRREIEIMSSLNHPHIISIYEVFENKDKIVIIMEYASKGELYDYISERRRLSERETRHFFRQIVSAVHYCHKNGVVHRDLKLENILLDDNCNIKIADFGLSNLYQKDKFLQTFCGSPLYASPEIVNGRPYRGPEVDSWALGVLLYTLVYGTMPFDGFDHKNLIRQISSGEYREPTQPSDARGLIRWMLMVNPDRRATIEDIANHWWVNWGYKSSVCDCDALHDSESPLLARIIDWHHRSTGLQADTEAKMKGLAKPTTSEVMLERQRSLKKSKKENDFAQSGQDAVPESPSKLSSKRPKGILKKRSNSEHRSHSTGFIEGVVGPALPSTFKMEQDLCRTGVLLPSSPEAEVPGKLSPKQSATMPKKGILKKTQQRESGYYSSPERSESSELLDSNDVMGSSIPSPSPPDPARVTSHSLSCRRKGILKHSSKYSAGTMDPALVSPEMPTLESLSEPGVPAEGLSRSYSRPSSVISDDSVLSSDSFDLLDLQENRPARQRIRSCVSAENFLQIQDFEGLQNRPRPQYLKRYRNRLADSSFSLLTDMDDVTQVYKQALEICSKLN
Chain of Muscle, skeletal receptor tyrosine-protein kinase (O15146 whole entry): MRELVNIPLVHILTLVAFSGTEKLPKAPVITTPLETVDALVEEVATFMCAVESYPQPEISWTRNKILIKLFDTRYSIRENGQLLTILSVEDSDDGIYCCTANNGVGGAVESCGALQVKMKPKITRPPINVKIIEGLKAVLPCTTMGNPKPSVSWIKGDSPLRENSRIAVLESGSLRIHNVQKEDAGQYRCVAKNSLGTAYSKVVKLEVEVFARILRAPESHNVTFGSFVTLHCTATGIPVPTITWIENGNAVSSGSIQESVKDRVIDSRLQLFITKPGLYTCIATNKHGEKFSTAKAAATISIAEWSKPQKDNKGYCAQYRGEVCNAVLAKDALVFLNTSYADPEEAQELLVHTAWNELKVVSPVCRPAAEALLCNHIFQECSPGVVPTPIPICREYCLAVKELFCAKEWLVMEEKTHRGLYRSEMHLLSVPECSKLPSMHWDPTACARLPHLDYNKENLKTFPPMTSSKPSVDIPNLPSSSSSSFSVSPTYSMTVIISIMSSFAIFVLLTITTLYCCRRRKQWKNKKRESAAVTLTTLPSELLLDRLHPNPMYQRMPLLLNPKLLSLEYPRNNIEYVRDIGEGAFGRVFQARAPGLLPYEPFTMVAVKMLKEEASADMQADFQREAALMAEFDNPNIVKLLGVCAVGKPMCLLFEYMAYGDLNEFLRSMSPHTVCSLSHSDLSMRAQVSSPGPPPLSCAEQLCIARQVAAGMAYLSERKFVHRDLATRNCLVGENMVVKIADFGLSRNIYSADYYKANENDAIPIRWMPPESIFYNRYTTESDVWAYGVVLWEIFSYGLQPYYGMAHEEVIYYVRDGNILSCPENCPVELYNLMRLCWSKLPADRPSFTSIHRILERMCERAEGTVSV

N#Cc1ncc2nc1OCCCCOc1cc(NCc3cncs3)c(Cl)cc1NC(=O)N2
pKi [1]: < 5.02
pKi [2]: < 5.51
pKi [3]: < 5.39
pKi [4]: < 5.78
pKi (SRSF protein kinase 3): < 5.76
pKi [5]: < 5.78
pKi [6]: < 5.81
pKi [7]: < 5.78
pKi [8]: < 5.31
pKi [9]: < 5.12
pKi [10]: < 5.75
pKi [11]: < 5.77
pKi [12]: < 5.84
pKi [13]: < 5.79
pKi (TAK1/TAB1): < 5.79
pKi [14]: < 5.82
pKi [15]: < 5.82
pKi [16]: < 5.54
pEC50 (HeLa): 4.23
Activity (NCI-H1299): inactive
Activity [17]: inactive
pKi [18]: 5.69
pKi [19]: 6.02
pKi [20]: 5.81
pKi [21]: 5.72
pKi [22]: 5.09
pKi [23]: < 5.82
pKi [24]: < 5.81
pKi [25]: < 5.82
pKi [26]: < 5.78
pKi [27]: < 5.07
